Experimental data taken from ChEMBL document CHEMBL4138117, “Pentapeptides for the treatment of small cell lung cancer: Optimisation by Nind-alkyl modification of the tryptophan side chain” (Eur J Med Chem, 2017).
Activity calls are given as the source filed them. The calls are words filed in the database; no cut-off is given here. *1 amine or outer side, *2 acyl side, *3 side chain or, on linkers, in order; H or OH if unused. Where a SMILES comes first, the peptide text is derived from it. [ ]: non-standard residue; d: D form. X1 = C=CC(C)(C)n1cc(C[C@@H](N[*:1])C(=O)[*:2])c2ccccc21; dTrp(1-Bu) = CCCCn1cc(C[C@@H](N)C(=O)O)c2ccccc21; dNMeF = CN[C@H](Cc1ccccc1)C(=O)O

Tests used:
[1] = Metabolic stability in neat mouse plasma assessed as parent compound remaining at 400 ug/ml after 48 hrs by RP-HPLC method; assay type: ADME, cell-free; details: read-out: Stability
Procedure, shortened: (§1)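 Peptide added to neat mouse plasma at 400 µg/ml and held at 37 °C. Aliquots taken at 0, 3, 24 and 48 h and analysed by RP-HPLC on a C8 column. Parent and degradation product(s) reported as relative percentage; n = 3.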

[2] = Retention time of the compound in mouse plasma at 400 ug/ml after 48 hrs by RP-HPLC method; assay type: ADME, cell-free; procedure, shortened: as §1
[3] = Metabolic stability in neat mouse plasma assessed as parent compound remaining at 400 ug/ml after 3 hrs by RP-HPLC method; assay type: ADME, cell-free; details: read-out: Stability; procedure, shortened: as §1
[4] = Retention time of the compound in mouse plasma at 400 ug/ml measured immediately after compound addition by RP-HPLC method; assay type: ADME, cell-free; procedure, shortened: as §1
[5] = Drug metabolism in mouse plasma at 400 ug/ml after 48 hrs by mass spectrophotometric method; assay type: ADME, cell-free
[6] = system: NCI-H69; assay: Cytotoxicity against human H69 cells assessed as decrease in cell viability after 48 hrs by resazurin dye-based assay; assay type: functional; details: NCI-H69, 48 h
Procedure, shortened: (§2)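 H69 and DMS79 suspension cells grown in 10% FBS/RPMI-1640 at 37 °C, 5% CO2. Seeded at 1 x 10^4 cells/well in triplicate and given peptide the same day at 0.1–30 µM final, diluted in 50% FBS/saline. After 48 h, resazurin (0.125 mg/ml in PBS) added for 5 h, then fluorescence read and % viability calculated. Three independent repeats; IC50 taken from dose-response curves.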

[7] = Drug metabolism in neat mouse plasma at 400 ug/ml by RP-HPLC method; assay type: ADME, cell-free; details: TDE = time-dependent effect; procedure, shortened: as §1
[8] = system: DMS-79; assay: Cytotoxicity against human DMS79 cells assessed as decrease in cell viability after 48 hrs by resazurin dye-based assay; assay type: functional; details: DMS-79, 48 h; procedure, shortened: as §2
[9] = Retention time of the compound in mouse plasma at 400 ug/ml after 3 hrs by RP-HPLC method; assay type: ADME, cell-free; procedure, shortened: as §1
[10] = Retention time of the compound in mouse plasma at 400 ug/ml after 24 hrs by RP-HPLC method; assay type: ADME, cell-free; procedure, shortened: as §1
[11] = system: DMS-79; assay: Induction of apoptosis in human DMS79 cells assessed as viable cells at 6 uM after 24 hrs by Annexin V/SYTOX Blue staining-based flow cytometric method (reference value: 61.7 +/- 9.1%); assay type: functional; details: DMS-79, 24 h, read-out: Activity
[12] = system: DMS-79; assay: Induction of apoptosis in human DMS79 cells assessed as viable cells after 24 hrs by Annexin V/SYTOX Blue staining-based flow cytometric method; assay type: functional, cell-based
[13] = system: DMS-79; assay: Induction of apoptosis in human DMS79 cells assessed as late apoptotic cells at 6 uM after 24 hrs by Annexin V/SYTOX Blue staining-based flow cytometric method (reference value: 28.6 +/- 8.2%); assay type: functional
[14] = system: DMS-79; assay: Induction of apoptosis in human DMS79 cells assessed as increase in late apoptotic cells at 6 uM after 48 hrs by acridine orange/ethidium bromide staining-based inverted fluorescence microscopic method; assay type: functional, cell-based
Procedure, shortened: (§3)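 Cells seeded at 1 x 10^4 cells/well and treated with peptide at 6 µM final in complete medium for 48 h at 37 °C, 5% CO2, with an untreated control. Then 1:1 AO/EB mix (100 µg/ml of each dye in PBS) added and cells viewed by inverted fluorescence microscopy at 10x.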

[15] = system: DMS-79; assay: Induction of apoptosis in human DMS79 cells assessed as necrotic cells at 2 uM after 24 hrs by Annexin V/SYTOX Blue staining-based flow cytometric method (reference value: 3.3 +/- 0.6%); assay type: functional
[16] = system: NCI-H69; assay: Induction of apoptosis in human H69 cells assessed as increase in late apoptotic cells at 6 uM after 48 hrs by acridine orange/ethidium bromide staining-based inverted fluorescence microscopic method; assay type: functional, cell-based; procedure, shortened: as §3
[17] = system: DMS-79; assay: Induction of apoptosis in human DMS79 cells assessed as early apoptotic cells at 2 uM after 24 hrs by Annexin V/SYTOX Blue staining-based flow cytometric method (reference value: 6.4 +/- 0.4%); assay type: functional
[18] = system: NCI-H69; assay: Induction of apoptosis in human H69 cells assessed as cell shrinkage at 6 uM after 48 hrs by acridine orange/ethidium bromide staining-based inverted fluorescence microscopic method; assay type: functional; procedure, shortened: as §3
[19] = Drug metabolism in mouse plasma assessed as formation of (3R,6R,9S,12R,15S)-3,9-dibenzyl-6-((1H-indol-3-yl)methyl)-12-((1-butyl-1H-indol-3-yl)methyl)-15-isobutyl-4,7,10,13-tetraoxo-2,5,8,11,14-pentaazahexadecan-16-oic acid at 400 ug/ml after 3 to 48 hrs by RP-HPLC method
[20] = Metabolic stability in CD1 mouse liver S9 fraction at 400 ug/ml after 1 to 3 hrs in presence of UDPGA, NADPH, GSH, PAPS by RP-HPLC method; assay type: ADME, subcellular
Procedure, shortened: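 Male CD-1 mouse liver S9 fraction incubated with peptide as in the plasma study, at 37 °C. Reaction started by adding a 1:1:1:1 cofactor mix made in 200 mM Tris pH 7.4 with 2 mM MgCl2; final levels NADPH 1 mM, UDPGA 0.5 mM, GSH 0.05 mM, PAPS 0.05 mg/ml. Aliquots at 0, 1, 2 and 3 h analysed by RP-HPLC.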

[21] = system: DMS-79; assay: Induction of apoptosis in human DMS79 cells assessed as early apoptotic cells at 6 uM after 24 hrs by Annexin V/SYTOX Blue staining-based flow cytometric method (reference value: 6.4 +/- 0.4%); assay type: functional
[22] = system: DMS-79; assay: Induction of apoptosis in human DMS79 cells assessed as loss of plasma membrane integrity at 6 uM after 48 hrs by acridine orange/ethidium bromide staining-based inverted fluorescence microscopic method; assay type: functional, cell-based; procedure, shortened: as §3
[23] = system: NCI-H69; assay: Induction of apoptosis in human H69 cells assessed as increase in necrotic cells at 6 uM after 48 hrs by acridine orange/ethidium bromide staining-based inverted fluorescence microscopic method; assay type: functional, cell-based; procedure, shortened: as §3
[24] = Drug metabolism in mouse plasma assessed as formation of (3R,6R,9S,12R,15S)-3,9-dibenzyl-6,12-bis((1-butyl-1H-indol-3-yl)methyl)-15-isobutyl-4,7,10,13-tetraoxo-2,5,8,11,14-pentaazahexadecan-16-oic acid at 400 ug/ml after 48 hrs by mass spectrophotometric method; assay type: ADME, cell-free
[25] = system: NCI-H69; assay: Induction of apoptosis in human H69 cells assessed as loss of plasma membrane integrity at 6 uM after 48 hrs by acridine orange/ethidium bromide staining-based inverted fluorescence microscopic method; assay type: functional, cell-based; procedure, shortened: as §3
[26] = system: DMS-79; assay: Induction of apoptosis in human DMS79 cells assessed as chromatin condensation at 6 uM after 48 hrs by acridine orange/ethidium bromide staining-based inverted fluorescence microscopic method; assay type: functional, cell-based; procedure, shortened: as §3
[27] = system: NCI-H69; assay: Induction of apoptosis in human H69 cells assessed as chromatin condensation at 6 uM after 48 hrs by acridine orange/ethidium bromide staining-based inverted fluorescence microscopic method; assay type: functional, cell-based; procedure, shortened: as §3
[28] = system: DMS-79; assay: Induction of apoptosis in human DMS79 cells assessed as viable cells at 2 uM after 24 hrs by Annexin V/SYTOX Blue staining-based flow cytometric method (reference value: 61.7 +/- 9.1%); assay type: functional; details: DMS-79, 24 h, read-out: Activity
[29] = system: DMS-79; assay: Induction of apoptosis in human DMS79 cells assessed as necrotic cells at 6 uM after 24 hrs by Annexin V/SYTOX Blue staining-based flow cytometric method (reference value: 3.3 +/- 0.6%); assay type: functional
[30] = system: DMS-79; assay: Induction of apoptosis in human DMS79 cells assessed as late apoptotic cells at 2 uM after 24 hrs by Annexin V/SYTOX Blue staining-based flow cytometric method (reference value: 28.6 +/- 8.2%); assay type: functional
[31] = system: DMS-79; assay: Induction of apoptosis in human DMS79 cells assessed as cell shrinkage at 6 uM after 48 hrs by acridine orange/ethidium bromide staining-based inverted fluorescence microscopic method; assay type: functional; procedure, shortened: as §3
[32] = system: DMS-79; assay: Induction of apoptosis in human DMS79 cells assessed as increase in necrotic cells at 6 uM after 48 hrs by acridine orange/ethidium bromide staining-based inverted fluorescence microscopic method; assay type: functional, cell-based; procedure, shortened: as §3
[33] = Drug level in mouse plasma treated with (S)-2-((3R,6R,9S,12R)-3,9-dibenzyl-6,12-bis((1-butyl-1H-indol-3-yl)methyl)-4,7,10-trioxo-2,5,8,11-tetraazatridecanamido)-4-methylpentanamide at 400 ug/ml after 3 to 48 hrs by RP-HPLC method; assay type: ADME, cell-free; procedure, shortened: as §1
[34] = Drug level in mouse plasma treated with (S)-2-((3R,6R,9S,12R)-3,9-dibenzyl-6,12-bis((1-butyl-1H-indol-3-yl)methyl)-4,7,10-trioxo-2,5,8,11-tetraazatridecanamido)-4-methylpentanamide at 400 ug/ml after 48 hrs by mass spectrophotometric method; assay type: ADME, cell-free

C=CC(C)(C)n1cc(C[C@@H](NC(=O)[C@H](Cc2ccccc2)NC(=O)[C@@H](Cc2c[nH]c3ccccc23)NC(=O)[C@@H](Cc2ccccc2)NC)C(=O)N[C@@H](CC(C)C)C(N)=O)c2ccccc21 (H-[dNMeF][dW]F[X1]L-NH2)
remaining at 48 h, 400 ug/ml [1]: 35.9% | Retention_time [2]: 24.86 min | remaining at 3 h, 400 ug/ml [3]: 87.8% | Retention_time [4]: 24.62 min | Drug metabolism [5]: Metabolite_Detected | IC50 [6]: 2.84 µM | Drug metabolism [7]: Tde | IC50 [8]: 4.37 µM | Retention_time [9]: 24.89 min | Retention_time [10]: 24.86 min

CCCCn1cc(C[C@@H](NC(=O)[C@H](Cc2ccccc2)NC(=O)[C@@H](Cc2c[nH]c3ccccc23)NC(=O)[C@@H](Cc2ccccc2)NC)C(=O)N[C@@H](CC(C)C)C(N)=O)c2ccccc21 (H-[dNMeF][dW]F[dTrp(1-Bu)]L-NH2)
viability at 6 µM [11]: 1% | Activity [12]: Dose-dependent effect | Activity [13]: 95.5% | Activity [14]: Active | Retention_time [2]: 25.23 min | Activity [15]: 2.3% | Retention_time [4]: 25 min | Activity [16]: Active | Activity [17]: 8% | Activity [18]: Active | Drug metabolism [19]: Metabolite_Detected | Stability [20]: Stable | Activity [21]: 1.9% | Activity [22]: Active | Activity [23]: Active | Drug metabolism [7]: Tde | Retention_time [9]: 25.29 min | Drug metabolism [24]: Metabolite_Detected | Activity [25]: Active | Activity [26]: Active | Activity [27]: Active | viability at 2 µM [28]: 53.3% | Retention_time [10]: 25.26 min | Activity [29]: 1.6% | Activity [30]: 36.4% | Activity [31]: Active | Activity [32]: Active

CN[C@H](Cc1ccccc1)C(=O)N[C@H](Cc1c[nH]c2ccccc12)C(=O)N[C@@H](Cc1ccccc1)C(=O)N[C@H](Cc1c[nH]c2ccccc12)C(=O)N[C@@H](CC(C)C)C(N)=O (H-[dNMeF][dW]F[dW]L-NH2)
IC50 [6]: 30.7 µM | IC50 [8]: 23 µM

CCCCn1cc(C[C@@H](NC(=O)[C@H](Cc2ccccc2)NC(=O)[C@@H](Cc2c[nH]c3ccccc23)NC(=O)[C@@H](Cc2ccccc2)NC)C(=O)N[C@@H](CC(C)C)C(=O)O)c2ccccc21 (H-[dNMeF][dW]F[dTrp(1-Bu)]L-OH)
Retention_time [2]: 25.27 min | Drug metabolism [33]: Metabolite_Detected | Retention_time [4]: 25.36 min | Drug metabolism [5]: Metabolite_Notdetected | Drug metabolism [34]: Metabolite_Detected | IC50 [6]: > 30 µM | IC50 [8]: > 30 µM | Retention_time [9]: 25.3 min | Retention_time [10]: 25.29 min

CCCCn1cc(C[C@@H](NC(=O)[C@H](Cc2ccccc2)NC(=O)[C@@H](Cc2cn(CCCC)c3ccccc23)NC(=O)[C@@H](Cc2ccccc2)NC)C(=O)N[C@@H](CC(C)C)C(N)=O)c2ccccc21 (H-[dNMeF][dTrp(1-Bu)]F[dTrp(1-Bu)]L-NH2)
Activity [14]: Active | Retention_time [2]: 27.94 min | Retention_time [4]: 27.53 min | Activity [16]: Active | Activity [18]: Active | Drug metabolism [5]: Metabolite_Notdetected | Stability [20]: Stable | Activity [22]: Active | Activity [23]: Active | Drug metabolism [7]: Tde | Retention_time [9]: 27.93 min | Activity [25]: Active | Activity [26]: Active | Activity [27]: Active | Retention_time [10]: 27.94 min | Activity [31]: Active | Activity [32]: Active
